APJ antagonist = blocks the human apelin receptor APJ | CHO-K1 APJ beta-arrestin complementation, luminescence | inhibition, % at 20 µM | hit rate 0.32% among 330,000;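 active = inhibition above about 40% at 20 µM, limit read from the data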;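 note: cells challenged with 10 nM apelin-13 agonist together with compound; plate controls were apelin-13 plus DMSO wells for no effect and DMSO wells lacking apelin-13 for full effect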
Target sequence (P35414 whole entry, looked up): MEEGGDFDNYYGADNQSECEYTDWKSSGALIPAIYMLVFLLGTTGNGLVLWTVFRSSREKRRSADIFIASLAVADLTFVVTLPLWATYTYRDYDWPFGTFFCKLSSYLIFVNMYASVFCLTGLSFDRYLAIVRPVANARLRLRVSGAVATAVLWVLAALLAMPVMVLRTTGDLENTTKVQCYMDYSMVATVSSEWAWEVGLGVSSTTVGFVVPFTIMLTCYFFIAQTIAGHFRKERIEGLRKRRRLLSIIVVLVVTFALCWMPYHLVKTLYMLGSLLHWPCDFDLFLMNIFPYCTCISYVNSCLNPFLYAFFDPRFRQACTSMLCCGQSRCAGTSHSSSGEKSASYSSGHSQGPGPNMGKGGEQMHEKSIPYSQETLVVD
CXCR6 inh = CXCR6 (human) receptor inhibition; O00574; CHO-K1 PathHunter CXCR6 beta-arrestin, luminescence; inhibition, % at 20 µM; hit rate 0.36% among 360,000; AID 602244; in the data active = inhibition above about 34%, passing the limit was not always enough;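 note: antagonist mode with CXCL16 agonist at 10 nM final; 0% = 10 nM CXCL16 with DMSO and 100% = unstimulated wells without agonist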
APJ ag = activates the human apelin receptor APJ | P35414 | CHO-K1 APJ PathHunter beta-arrestin, luminescence; 0% DMSO wells, 100% apelin | activation, % at 20 µM | hit rate 0.11% among 330,000;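 active = activation more than six SD over the plate average, tested at 20 µM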;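 note: 0% = DMSO alone and 100% = apelin-13 at 10 nM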
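Test system: CHO-K1 APJ beta-arrestin complementation cell line. Amount: cell density 1000 per well. Controls: DMSO negative, 10 nM Apelin-13 positive. Signal: luminescent beta-gal fragment complementation, chemiluminescent substrate. Read-out basis: agonist-driven arrestin binding to APJ. Timing: compound stimulation 90 min at 25 °C, detection 60 min.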
CCR6 antag = CCR6 (human) receptor antagonism; P51684; CHO-K1 CCR6 PathHunter beta-arrestin, luminescence, CCL20-stimulated; inhibition, % at 20 µM; hit rate 0.49% among 340,000;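 active = compounds whose inhibition of the agonist-driven luminescence signal at 20 µM reaches about 50%, limit read from the data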;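 note: cells stimulated with CCL20 at 14 nM final; plate controls were DMSO with CCL20 for no effect and DMSO without agonist for full effect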
EBI2 block = blocks human EBI2 receptor beta-arrestin signaling. P32249. EBI2 beta-arrestin recruitment, luminescence, 7a,25-OHC stimulated. inhibition, % at 5 µM. hit rate 0.81% among 360,000; in the data active = inhibition above about 38%;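 note: enzyme fragment complementation signal reports receptor beta-arrestin coupling in cells; 0% = agonist plus DMSO wells and 100% = wells without agonist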
EBI2 conf = confirmation of human EBI2 receptor antagonists | AID 651997 | hit rate 29% among 2,400 | EBI2 beta-arrestin luminescence, 7a,25-OHC antagonism | shares compounds with EBI2 block | inhibition, % at 5 µM;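 active = inhibition of at least 50%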
EBI2 agonist = counter-screen for EBI2 antagonists: EBI2 agonist activity; AID 652000; shares compounds with EBI2 block; activation, % at 5 µM; EBI2-expressing cells, agonist mode, luminescence, 60 min; 0% vehicle, 100% 7α,25-dihydroxycholesterol control; 2,400 tested, under 10 active;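 active = activation of at least 50%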
bGal cs = beta-galactosidase inhibition counter-screen | shares compounds with EBI2 block | purified beta-galactosidase, luminescent Galacton Star, 15 min | inhibition, % at 5 µM | hit rate 1% among 2,400;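 active = replicate-average signal at least 3 plate SD below neutral wells, shown as high inhibition, flagging enzyme-inhibiting false positives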;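 note: 0% = DMSO wells with enzyme and 100% = wells lacking enzyme; higher means stronger loss of beta-gal luminescence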
An asterisk follows results filed as active; / = no result given. An excerpt weighted towards active compounds, which were near 1.5% of everything screened.

SMILES	APJ antagonist	CXCR6 inh	APJ ag	CCR6 antag	EBI2 block	EBI2 conf	EBI2 agonist	bGal cs
C[C@H]1CN([C@@H](C)CO)C(=O)CCCn2nncc2CO[C@H]1CN(C)S(=O)(=O)c1ccc(F)cc1	/	1	/	/	4	/	/	/
O=C(/C=C/c1ccco1)N1CCN(C/C=C/c2ccccc2)CC1	-18	12	0	11	63*	32	1	2
O=C(O)c1cccc(N/N=C(\N=Nc2ccccc2)c2ccccc2)c1	38	28	-13	45	-2	/	/	/
Cc1nn(-c2ccccc2)c(C)c1/C=N/NC(=O)c1cc(-c2ccc(Cl)s2)[nH]n1	5	-8	1	-6	52*	30	1	10
COc1ccc(OCC(O)CN2CCN(c3ccc(Cl)cc3)CC2)cc1 (configuration not stated)	-9	-4	-4	-6	47*	34	-1	-7
CCOC(=O)c1[nH]c2ccc(OCC)cc2c1CCCN1C(=O)c2ccccc2C1=O	2	4	-2	20	46*	45	0	8
COc1ccccc1N1CCN(C(=O)c2cc(-c3cccc(Cl)c3)on2)CC1	-4	1	-5	-4	72*	34	-2	-10
CC[C@@]1(C(=O)OC)N[C@H](CN(C)C(=O)COc2ccccc2)[C@@H]2C(=O)N(C)C(=O)[C@@H]21	-11	1	-3	0	4	/	/	/
CC[n+]1c(C)sc2c(C)cc(C)cc21	12	-2	-1	9	1	/	/	/
CCn1c(C(=O)OC)cc2c1ccn2-c1ccc(F)cc1	18	5	-4	16	46*	20	-1	-8
COc1ccccc1NC(=O)c1cc(C(=O)Nc2ccccc2OC)cc([N+](=O)[O-])c1	-4	4	4	-2	-8	/	/	/
CCc1ccc(NC(=O)c2ccc3c(c2)C(=O)N(CCOC)C3Nc2ccc(CC)cc2)cc1 (configuration not stated)	-7	1	-1	0	65*	62*	-1	-16
CC(OC(=O)CNC(=O)c1ccc2ccccc2c1)C(=O)N(C)C1CCCCC1 (configuration not stated)	17	11	-5	14	50*	25	-1	-10
CC(=O)c1ccc(NC(=O)/C=C/c2ccc(C)cc2)cc1	-15	1	2	1	54*	30	2	3
COc1ccc(NC(=O)CN(C)C(=O)c2ccc(-c3ccccc3Cl)o2)cc1	26	3	5	8	-16	/	/	/
N#C/C(=C\c1ccc(-c2nc3ccccc3s2)o1)C(N)=O	5	4	-1	9	39	/	/	/
O=[N+]([O-])c1cc(-c2cccnc2)n[nH]1	/	7	/	7	1	/	/	/
CC1CC(C)CN(S(=O)(=O)c2ccc(C(=O)N3CCN(c4ccccc4)CC3)cc2)C1 (configuration not stated)	13	3	2	-15	57*	28	0	-10
O=C(/C=C/c1cccs1)N1CCN(c2ccccc2F)CC1	-19	8	-3	4	50*	52*	0	7
Cc1ccc(OCC(=O)NNC(=O)CSc2nnc(-c3ccc(C)cc3)n2C)cc1	3	-2	-4	2	75*	40	-1	3
Cc1nc2c(OCc3ccc(Cl)cc3Cl)cccn2c1N(C)Cc1cccs1	/	25	/	/	42*	29	-1	-12
C=CCNC(=O)N1CCC(n2nccc2NC(=O)CCCc2ccccc2)CC1	-5	-2	-1	0	-13	/	/	/
OC(c1cccc(F)c1)c1ncc(-c2ccc(C(F)(F)F)cc2)[nH]1 (configuration not stated)	/	-8	/	/	6	/	/	/
Cc1cc(C)c(S(=O)(=O)N2CCN(C(=O)c3c(C)nn(-c4ccccc4)c3Cl)CC2)c(C)c1	/	-1	/	2	-7	/	/	/
CC(C)(C)c1cc(NC(=O)C2(C)CCN2C(=O)C2(c3ccccc3)CCCC2)no1 (configuration not stated)	/	9	/	/	5	/	/	/
SMILES	APJ antagonist	CXCR6 inh	APJ ag	CCR6 antag	EBI2 block	EBI2 conf	EBI2 agonist	bGal cs
O=C(c1cc2cc(F)ccc2[nH]1)N1CCN(C(=O)c2ccco2)CC1	-65	-8	2	-15	67*	37	-1	4
Oc1ccc(Cl)cc1N=Cc1sc2ccccc2c1Cl	/	-14	/	3	-10	/	/	/
CNS(=O)(=O)c1cccc(C(=O)OCC(=O)Nc2ccc3ccccc3c2)c1	-1	-3	-6	2	-1	/	/	/
O=[N+]([O-])c1ccc(S(=O)(=O)Nc2ccc(-c3ccccc3)cc2)cc1	/	-1	/	/	-2	/	/	/
OC(COc1ccc(Cl)cc1)CSc1ccccn1 (configuration not stated)	6	-7	-3	18	52*	32	1	3
C[C@H](CO)N1C[C@H](C)[C@H](CN(C)C(=O)c2ccccc2)OCc2ccccc2-c2c(n(C)c3ccccc23)C1=O	/	2	/	/	-11	/	/	/
O=C(Cn1ccc2ccccc2c1=O)NCC(=O)N1CCCCC1	5	3	-2	-1	1	/	/	/
Cc1ccc(NC(=O)C2=CCN(S(=O)(=O)c3ccc(F)cc3)CC2)cc1	-10	-4	-2	-6	47*	37	0	0
S=C(NCC1CCCO1)N1CCN(c2nc(-c3ccc(Cl)cc3)cs2)CC1 (configuration not stated)	-15	-3	1	-15	86*	66*	2	5
NS(=O)(=O)c1ccc(N/N=C/c2cn(-c3ccccc3)nc2-c2cccs2)cc1	-22	-14	2	-1	41*	30	1	6
CCOC(=O)c1cnn(-c2nc(-c3ccc(C)cc3)cs2)c1C(F)(F)F	/	-4	/	10	45*	3	0	-7
O=C1c2cccc(O)c2C(=O)c2c(O)cc(CO)cc21	-135	/	2	4	/	/	/	/
CC(C)(C)NC(=O)c1cc([N+](=O)[O-])ccc1N1CCCCC1	/	0	/	8	57*	39	0	3
Cc1ccc(C(=O)N2CCN(c3ccc([N+](=O)[O-])c(NCc4ccco4)c3)CC2)cc1	-8	8	-4	15	42*	13	-1	-6
CCN(c1ccccc1)S(=O)(=O)c1ccc(C(=O)NCc2ccco2)cc1	1	2	-6	18	6	/	/	/
